Laboratory results from ChEMBL document CHEMBL1141374 (J Med Chem, 2007).

Legend:
A549 = experiment: Growth inhibition in A549 cells; type: functional; settings: Homo sapiens
SK-MEL-5 = experiment: Growth inhibition in SK-MEL-5 cells; type: functional; settings: Homo sapiens
COLO 205 = experiment: Growth inhibition in COLO205 cells; type: functional; settings: Homo sapiens
786-0 = experiment: Growth inhibition in 786-0 cells; type: functional; settings: Homo sapiens
BT-549 = experiment: Growth inhibition in BT549 cells; type: functional; settings: Homo sapiens
[1] = Cytotoxicity against P-glycoprotein-overexpressing KB-V1 cell line; type: cell-based; settings: Homo sapiens
How it was run: (§1)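 Log-phase cells were diluted to 20 000–30 000 cells/mL, seeded, and left to attach overnight. They were then exposed to compounds at 10^–5–10^–12 M for 72 h at 37 °C in 5% CO2. Viable cells were measured by MTT, with absorbance read at 595 nm. Each compound ran in triplicate in at least three independent assays. IC50 came from nonlinear regression, and average values were reported.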

SK-OV-3 = experiment: Growth inhibition in SKOV3 cells; type: functional; settings: Homo sapiens
IGROV-1 = experiment: Growth inhibition in IGROV1 cells; type: functional; settings: Homo sapiens
NCI-H23 = experiment: Growth inhibition in NCI-H23 cells; type: functional; settings: Homo sapiens
HeLa = experiment: Cytotoxicity against HeLa cell line; type: cell-based; settings: Homo sapiens; how it was run: as §1
NCI-H322M = experiment: Growth inhibition in NCI-H322M cells; type: functional; settings: Homo sapiens
PC-3 = experiment: Growth inhibition in PC3 cells; type: functional; settings: Homo sapiens
ZR-75-1 = experiment: Cytotoxicity against ZR-75-1 cell line; type: cell-based; settings: Homo sapiens; how it was run: as §1
[2] = Growth inhibition in HCC116 cells; type: functional; settings: Homo sapiens
HCT-116 = experiment: Cytotoxicity against HCT116 cell line; type: cell-based; settings: Homo sapiens; how it was run: as §1
HOP-92 = experiment: Growth inhibition in HOP92 cells; type: functional; settings: Homo sapiens
CCRF-CEM = experiment: Growth inhibition in CCRF-CEM cells; type: functional; settings: Homo sapiens
NCI-H226 = experiment: Growth inhibition in NCI-H226 cells; type: functional; settings: Homo sapiens
ACHN = experiment: Growth inhibition in ACHN cells; type: functional; settings: Homo sapiens
DU-145 = experiment: Growth inhibition in DU145 cells; type: functional; settings: Homo sapiens
T47D = experiment: Growth inhibition in T47D cells; type: functional; settings: Homo sapiens
LOX IMVI = experiment: Growth inhibition in LOX IMVI cells; type: functional; settings: Homo sapiens
EKVX = experiment: Growth inhibition in EKVX cells; type: functional; settings: Homo sapiens
OVCAR-5 = experiment: Growth inhibition in OVCAR5 cells; type: functional; settings: Homo sapiens
HOP-62 = experiment: Growth inhibition in HOP62 cells; type: functional; settings: Homo sapiens
HCC 2998 = experiment: Growth inhibition in HCC2998 cells; type: functional; settings: Homo sapiens
SK-MEL-28 = experiment: Growth inhibition in SK-MEL-28 cells; type: functional; settings: Homo sapiens
SF-539 = experiment: Growth inhibition in SF539 cells; type: functional; settings: Homo sapiens
[3] = Cytotoxicity against KB-3-1 cell line; type: cell-based; settings: Homo sapiens; how it was run: as §1
HT-29 = experiment: Growth inhibition in HT29 cells; type: functional; settings: Homo sapiens
U-251 = experiment: Growth inhibition in U251cells; type: functional; settings: Homo sapiens
[4] = Growth inhibition in HS 578T cells; type: functional; settings: Homo sapiens
SF-268 = experiment: Growth inhibition in SF268 cells; type: functional; settings: Homo sapiens
UACC-62 = experiment: Growth inhibition in UACC62 cells; type: functional; settings: Homo sapiens
HL-60 = experiment: Growth inhibition in HL60 cells; type: functional; settings: Homo sapiens
MDA-MB-435 = experiment: Growth inhibition in MDA-MB-435 cells; type: functional; settings: Homo sapiens
TK-10 = experiment: Growth inhibition in TK10 cells; type: functional; settings: Homo sapiens
[5] = Growth inhibition in MDA-MB-231/ATCC cells; type: functional; settings: Homo sapiens
NCI-H460 = experiment: Growth inhibition in NCI-H460 cells; type: functional; settings: Homo sapiens
CAKI-1 = experiment: Growth inhibition in CAK1-1 cells; type: functional; settings: Homo sapiens
SF-295 = experiment: Growth inhibition in SF295 cells; type: functional; settings: Homo sapiens
UO-31 = experiment: Growth inhibition in UO31 cells; type: functional; settings: Homo sapiens
SN12C = experiment: Growth inhibition in SN12C cells; type: functional; settings: Homo sapiens
KM12 = experiment: Growth inhibition in KM12 cells; type: functional; settings: Homo sapiens
SNB-19 = experiment: Growth inhibition in SNB19 cells; type: functional; settings: Homo sapiens
K562 = experiment: Growth inhibition in K562 cells; type: functional; settings: Homo sapiens
A498 = experiment: Growth inhibition in A498 cells; type: functional; settings: Homo sapiens
SW-620 = experiment: Growth inhibition in SW620 cells; type: functional; settings: Homo sapiens
OVCAR-8 = experiment: Growth inhibition in OVCAR8 cells; type: functional; settings: Homo sapiens
UACC-257 = experiment: Growth inhibition in UACC257 cells; type: functional; settings: Homo sapiens
SNB-75 = experiment: Growth inhibition in SNB75 cells; type: functional; settings: Homo sapiens
OVCAR-3 = experiment: Growth inhibition in OVCAR-3 cells; type: functional; settings: Homo sapiens
MCF7 = experiment: Growth inhibition in MCF7 cells; type: functional; settings: Homo sapiens
M14 = experiment: Growth inhibition in M14 cells; type: functional; settings: Homo sapiens
[6] = Growth inhibition in HCC15 cells; type: functional; settings: Homo sapiens
NCI-H522 = experiment: Growth inhibition in NCI-H522 cells; type: functional; settings: Homo sapiens
NCI/ADR-RES = experiment: Growth inhibition in NCI/ADR-RES cells; type: functional; settings: Homo sapiens
RXF 393 = experiment: Growth inhibition in RXF393 cells; type: functional; settings: Homo sapiens
OVCAR-4 = experiment: Growth inhibition in OVCAR4 cells; type: functional; settings: Homo sapiens
Tubulin = experiment: Inhibition of tubulin polymerization; type: protein-complex assay, Homo sapiens
How it was run: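 Kit-based assay run per the manufacturer's instructions. Tubulin (>99% pure, 3 mg/mL) in G-PEM buffer, in a prewarmed plate with compound at 0.03–30 μM. OD340 nm read every 60 s at 37 °C for 1 h.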

COc1ccc(-n2cnnc2-c2cc(OC)c(OC)c(OC)c2)cc1F
GI50 (A549): 12 µM | GI50 (SK-MEL-5): 2.57 µM | GI50 (COLO 205): 3.98 µM | GI50 (786-0): 3.16 µM | GI50 (BT-549): 9.33 µM | IC50 [1]: 1.48 µM | GI50 (SK-OV-3): 8.32 µM | GI50 (IGROV-1): 4.9 µM | GI50 (NCI-H23): 2.24 µM | IC50 (HeLa): 0.173 µM | GI50 (NCI-H322M): 8.13 µM | GI50 (PC-3): 3.02 µM | IC50 (ZR-75-1): 0.367 µM | GI50 [2]: 3.02 µM | IC50 (HCT-116): 0.365 µM | GI50 (HOP-92): 5.37 µM | GI50 (CCRF-CEM): 2.57 µM | GI50 (NCI-H226): 7.08 µM | GI50 (ACHN): 5.62 µM | GI50 (DU-145): 4.79 µM | GI50 (T47D): > 100 µM | GI50 (LOX IMVI): 5.13 µM | GI50 (EKVX): 89.1 µM | GI50 (OVCAR-5): 5.62 µM | GI50 (HOP-62): 2.04 µM | GI50 (HCC 2998): 0.631 µM | GI50 (SK-MEL-28): 39.8 µM | GI50 (SF-539): 3.89 µM | IC50 [3]: 0.399 µM | GI50 (HT-29): 3.16 µM | GI50 (U-251): 5.13 µM | GI50 [4]: 6.46 µM | GI50 (SF-268): 9.33 µM | GI50 (UACC-62): 3.63 µM | GI50 (HL-60): 6.03 µM | GI50 (MDA-MB-435): 0.331 µM | GI50 (TK-10): > 100 µM | GI50 [5]: 6.46 µM | GI50 (NCI-H460): 3.16 µM | GI50 (CAKI-1): 2.95 µM | GI50 (SF-295): 1.86 µM | GI50 (UO-31): 17.8 µM | GI50 (SN12C): 4.68 µM | GI50 (KM12): 1.45 µM | GI50 (SNB-19): 6.31 µM | GI50 (K562): 0.759 µM | GI50 (A498): 8.13 µM | GI50 (SW-620): 4.07 µM | GI50 (OVCAR-8): 6.31 µM | GI50 (UACC-257): > 100 µM | GI50 (SNB-75): 3.02 µM | GI50 (OVCAR-3): 2.09 µM | GI50 (MCF7): 1 µM | GI50 (M14): 2.24 µM | GI50 [6]: 1.66 µM | GI50 (NCI-H522): 4.57 µM | GI50 (NCI/ADR-RES): 2 µM | GI50 (RXF 393): 1.7 µM | GI50 (OVCAR-4): 5.25 µM

COc1cc(-c2nncn2-c2ccc(N(C)C)cc2)cc(OC)c1OC
GI50 (A549): 0.398 µM | IC50 (Tubulin): 4.1 µM | GI50 (SK-MEL-5): 0.0692 µM | GI50 (COLO 205): 0.0871 µM | GI50 (786-0): 0.398 µM | GI50 (BT-549): 25.1 µM | IC50 [1]: 0.323 µM | GI50 (SK-OV-3): 0.347 µM | GI50 (IGROV-1): 0.0955 µM | GI50 (NCI-H23): 6.76 µM | IC50 (HeLa): 0.0296 µM | GI50 (NCI-H322M): 2.63 µM | GI50 (PC-3): 0.0282 µM | IC50 (ZR-75-1): 0.308 µM | GI50 [2]: 0.0603 µM | IC50 (HCT-116): 0.0915 µM | GI50 (HOP-92): 0.389 µM | GI50 (CCRF-CEM): 0.0617 µM | GI50 (NCI-H226): 100 µM | GI50 (ACHN): 0.204 µM | GI50 (DU-145): 1.86 µM | GI50 (T47D): 0.0479 µM | GI50 (LOX IMVI): 0.219 µM | GI50 (EKVX): > 100 µM | GI50 (OVCAR-5): 4.27 µM | GI50 (HOP-62): 0.275 µM | GI50 (HCC 2998): 0.0851 µM | GI50 (SF-539): 0.324 µM | IC50 [3]: 0.119 µM | GI50 (HT-29): 0.0309 µM | GI50 (U-251): 0.151 µM | GI50 [4]: 0.417 µM | GI50 (SF-268): 0.0347 µM | GI50 (UACC-62): 0.0955 µM | GI50 (HL-60): 0.105 µM | GI50 (MDA-MB-435): < 0.01 µM | GI50 (TK-10): 1.66 µM | GI50 [5]: 1.02 µM | GI50 (NCI-H460): 0.178 µM | GI50 (CAKI-1): 0.135 µM | GI50 (SF-295): 0.0372 µM | GI50 (UO-31): 0.955 µM | GI50 (SN12C): 0.724 µM | GI50 (KM12): 0.0263 µM | GI50 (SNB-19): 0.204 µM | GI50 (K562): 0.0129 µM | GI50 (A498): 0.49 µM | GI50 (SW-620): 0.0759 µM | GI50 (OVCAR-8): 2.57 µM | GI50 (UACC-257): 100 µM | GI50 (SNB-75): 0.107 µM | GI50 (OVCAR-3): 0.0347 µM | GI50 (MCF7): 0.275 µM | GI50 (M14): 0.0501 µM | GI50 [6]: 0.0603 µM | GI50 (NCI-H522): 0.0575 µM | GI50 (NCI/ADR-RES): 0.129 µM | GI50 (RXF 393): 1.62 µM | GI50 (OVCAR-4): 20.9 µM
